Experimental data: ChEMBL document CHEMBL3593222, “6-Phenoxy-2-phenylbenzoxazoles, novel inhibitors of receptor for advanced glycation end products (RAGE)” (Bioorg Med Chem, 2015)
The source made the active and inactive calls. The calls are words filed in the database; no cut-off is given here.

Assays:
[1] = target: Advanced glycosylation end product-specific receptor (Homo sapiens) (UniProt Q15109); test: Inhibition of human RAGE-amyloid beta-42 interaction at 4 uM preincubated for 30 mins measured after 1 hr by FRET assay relative to control
Sequence of Advanced glycosylation end product-specific receptor (Homo sapiens) (Q15109 whole entry): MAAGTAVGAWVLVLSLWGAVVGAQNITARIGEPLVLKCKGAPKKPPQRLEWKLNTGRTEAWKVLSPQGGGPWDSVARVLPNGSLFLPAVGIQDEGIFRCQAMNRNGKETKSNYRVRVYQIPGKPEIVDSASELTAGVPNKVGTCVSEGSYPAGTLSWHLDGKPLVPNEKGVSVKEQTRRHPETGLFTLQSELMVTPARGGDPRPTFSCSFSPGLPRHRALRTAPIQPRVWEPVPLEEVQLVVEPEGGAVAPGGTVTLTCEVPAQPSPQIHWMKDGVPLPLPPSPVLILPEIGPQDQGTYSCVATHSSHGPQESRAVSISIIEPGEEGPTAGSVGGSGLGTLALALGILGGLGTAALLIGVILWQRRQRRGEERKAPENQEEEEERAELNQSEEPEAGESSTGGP
Procedure, shortened: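 Biotinylated human RAGE (2.5 µg) was premixed with 200 ng Cy3-streptavidin in PBS for 30 min at rt. Aβ42-FITC (50 µL of 40 nM) and compound (50 µL of 4 µM) were then added, in 200 µL final volume with 0.1% DMSO. Fluorescence was read 1 h later. FRET efficiency was computed from donor emission with and without acceptor, and percent inhibition was taken against vehicle. Triplicate.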

HT-22 [2] = test: (§1) Cytotoxicity against mouse HT22 cells assessed as cell viability at 10 uM after 18 hrs by MTT assay; type: cell-based; details: ht-22, 18 h, 10 µM
Procedure, shortened: (§2)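 HT22 cells were grown in DMEM with 10% FBS and penicillin/streptomycin at 37 °C in 5% CO2, and seeded at 5000 cells/well. Next day they were exposed to 10 µM compound for 18 h. MTT was then added for 3 h, formazan dissolved in acidic 2-propanol, and OD read at 570 nm. Viability is blank-corrected absorbance relative to control. Run in triplicate.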

[3] = as §1; type: cell-based, HT-22; details: HT22 cells, read-out: Activity; procedure, shortened: as §2
HT-22 [4] = test: Neuroprotective activity in mouse HT22 cells assessed as inhibition of amyloid beta-induced cytotoxicity by measuring cell viability at 10 uM after 18 hrs by MTT assay; type: functional; details: HT-22, 18 h
Procedure, shortened: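 Aβ peptide was pretreated in HFIP, dried to a film, redissolved in DMSO, and aggregated at 200 µM in PBS for 24 h at 4 °C. HT22 cells (5000/well) were exposed the next day to 2 µM aggregated Aβ plus 10 µM compound for 18 h. Viability was read by MTT at 570 nm, and percent inhibition was calculated against Aβ with vehicle. Triplicate.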

SMILES | inhibition [1] | Activity (HT-22 [2]) | viability at 18 h, 10 µM [3] [%] | inhibition at 10 µM (HT-22 [4]) [%]
N[C@@H]1CCN(CCCOc2ccc(-c3nc4ccc(Oc5ccc(Cl)cc5)cc4o3)cc2)C1 | 19.6% | Non-toxic |  | 
CCN1CCC(COc2ccc(-c3nc4ccc(Oc5ccc(Cl)cc5)cc4o3)cc2)CC1 | 2.1% |  | 4.1 | 
Clc1ccc(Oc2ccc3nc(-c4ccc(OCCCN5CCCCC5)cc4)oc3c2)cc1 | 2.2% |  | 32.4 | 
N[C@H]1CCN(CCCOc2ccc(-c3nc4ccc(Oc5ccc(Cl)cc5)cc4o3)cc2)C1 | 29.9% | Non-toxic |  | 
Clc1ccc(Oc2ccc3nc(-c4ccc(OCC5CCNCC5)cc4)oc3c2)cc1 | inactive |  | 29 | 
COC(=O)N1CCN(CCCOc2ccc(-c3nc4ccc(Oc5ccc(Cl)cc5)cc4o3)cc2)CC1 | inactive | Non-toxic |  | 
CCN(CC)CCCOc1ccc(-c2nc3ccc(Oc4ccc(Cl)cc4)cc3o2)cc1 | 4.9% |  | 32.1 | 
CC(C)(C)OC(=O)N[C@@H]1CCN(CCCOc2ccc(-c3nc4ccc(Oc5ccc(C(C)(C)C)cc5)cc4o3)cc2)C1 | 26.8% | Non-toxic |  | 
CCN(CC)CCCOc1ccc(-c2nc3ccc(Oc4ccc(C(C)(C)C)cc4)cc3o2)cc1 | inactive |  | 74.1 | 
CC(C)N1CCC(COc2ccc(-c3nc4ccc(Oc5ccc(Cl)cc5)cc4o3)cc2)CC1 | 26.2% | Non-toxic |  | 
CC(C)N1CCC(Oc2ccc(-c3nc4ccc(Oc5ccc(Cl)cc5)cc4o3)cc2)CC1 | 12.7% |  | 86.5 | 
CC(C)(C)c1ccc(Oc2ccc3nc(-c4ccc(OCCCN5CC[C@@H](N)C5)cc4)oc3c2)cc1 | inactive |  | 12.8 | 
Fc1ccc(Oc2ccc3nc(-c4ccc(OCCCN5CCOCC5)cc4)oc3c2)cc1 | 56.7% | Non-toxic |  | 
CC(C)(C)c1ccc(Oc2ccc3nc(-c4ccc(OCCCN5CCCC5)cc4)oc3c2)cc1 | inactive | Non-toxic |  | 
CC(C)COC(=O)N1CCN(CCCOc2ccc(-c3nc4ccc(Oc5ccc(Cl)cc5)cc4o3)cc2)CC1 | 41.2% | Non-toxic |  | 
CCN(CC)CCCOc1ccc(-c2nc3ccc(Oc4ccc(C(F)(F)F)cc4)cc3o2)cc1 | 34.9% | Non-toxic |  | 
CN1CCC(Oc2ccc(-c3nc4ccc(Oc5ccc(Cl)cc5)cc4o3)cc2)CC1 | 19.5% |  | 74.3 | 
CC(C)(C)OC(=O)N1CCN(CCCOc2ccc(-c3nc4ccc(Oc5ccc(C(F)(F)F)cc5)cc4o3)cc2)CC1 | 27.8% |  | 7.9 | 
CC(C)(C)c1ccc(Oc2ccc3nc(-c4ccc(OCCCN5CCCCC5)cc4)oc3c2)cc1 | inactive |  | 49.4 | 
CC(C)(C)OC(=O)N1CCC(COc2ccc(-c3nc4ccc(Oc5ccc(Cl)cc5)cc4o3)cc2)CC1 | inactive | Non-toxic |  | 
Clc1ccc(Oc2ccc3nc(-c4ccc(OC5CCNCC5)cc4)oc3c2)cc1 | 20.6% |  | 20.6 | 
CC(C)(C)OC(=O)N1CCC(Oc2ccc(-c3nc4ccc(Oc5ccc(Cl)cc5)cc4o3)cc2)CC1 | inactive | Non-toxic |  | 
Clc1ccc(Oc2ccc3nc(-c4ccc(OCCCN5CCOCC5)cc4)oc3c2)cc1 | inactive | Non-toxic |  | 
FC(F)(F)c1cccc(Oc2ccc3nc(-c4ccc(OCCCN5CCCCC5)cc4)oc3c2)c1 | 42.7% |  | 4.4 | 
Clc1ccc(Oc2ccc3nc(-c4ccc(OCCN5CCOCC5)cc4)oc3c2)cc1 | 25.7% | Non-toxic |  | 
CC(C)OC(=O)N1CCN(CCCOc2ccc(-c3nc4ccc(Oc5ccc(Cl)cc5)cc4o3)cc2)CC1 | 25.9% | Non-toxic |  | 54.4

SMILES | inhibition [1] | Activity (HT-22 [2]) | viability at 18 h, 10 µM [3] [%] | inhibition at 10 µM (HT-22 [4]) [%]
Fc1ccc(Oc2ccc3nc(-c4ccc(OCCCN5CCCCC5)cc4)oc3c2)cc1 | 30.3% | Non-toxic |  | 
Clc1ccc(Oc2ccc3nc(-c4ccc(OCCCN5CCNCC5)cc4)oc3c2)cc1 | 42.7% |  | 18.5 | 
CC(C)(C)OC(=O)N[C@H]1CCN(CCCOc2ccc(-c3nc4ccc(Oc5ccc(Cl)cc5)cc4o3)cc2)C1 | 16.6% |  | 58.2 | 
CC(C)(C)OC(=O)N1CCN(CCCOc2ccc(-c3nc4ccc(Oc5ccc(F)cc5)cc4o3)cc2)CC1 | 21% |  | 15.2 | 62.3
FC(F)(F)c1ccc(Oc2ccc3nc(-c4ccc(OCCCN5CCOCC5)cc4)oc3c2)cc1 | 32.1% | Non-toxic |  | 
CCN1CCC(Oc2ccc(-c3nc4ccc(Oc5ccc(Cl)cc5)cc4o3)cc2)CC1 | 15.3% |  | 38.2 | 
FC(F)(F)c1cccc(Oc2ccc3nc(-c4ccc(OCCCN5CCOCC5)cc4)oc3c2)c1 | inactive | Non-toxic |  | 
OCCN1CCN(CCCOc2ccc(-c3nc4ccc(Oc5ccc(Cl)cc5)cc4o3)cc2)CC1 | 3.3% |  | 3.3 | 
CCN(CC)CCCOc1ccc(-c2nc3ccc(Oc4ccc(F)cc4)cc3o2)cc1 | 5.4% | Non-toxic |  | 
CC(C)(C)C1CCN(CCCOc2ccc(-c3nc4ccc(Oc5ccc(Cl)cc5)cc4o3)cc2)CC1 | 16.6% |  | 32.2 | 
CC(C)(C)c1ccc(Oc2ccc3nc(-c4ccc(OCCCN5CC[C@H](N)C5)cc4)oc3c2)cc1 | 54.7% |  | 60.3 | 
CC(C)(C)OC(=O)N1CCN(CCCOc2ccc(-c3nc4ccc(Oc5cccc(C(F)(F)F)c5)cc4o3)cc2)CC1 | 22.8% | Non-toxic |  | 56.2
CC(C)(C)OC(=O)N[C@@H]1CCN(CCCOc2ccc(-c3nc4ccc(Oc5ccc(Cl)cc5)cc4o3)cc2)C1 | 90.2% |  | 63.2 | 
CC(C)(C)OC(=O)N1CCN(CCOc2ccc(-c3nc4ccc(Oc5ccc(Cl)cc5)cc4o3)cc2)CC1 | 24.6% | Non-toxic |  | 50.6
Clc1ccc(Oc2ccc3nc(-c4ccc(OCCCN5CCCC5)cc4)oc3c2)cc1 | inactive | Non-toxic |  | 
CC(=O)N1CCC(Oc2ccc(-c3nc4ccc(Oc5ccc(Cl)cc5)cc4o3)cc2)CC1 | 20% | Non-toxic |  | 
CC(C)(C)c1ccc(Oc2ccc3nc(-c4ccc(OCCCN5CCOCC5)cc4)oc3c2)cc1 | inactive | Non-toxic |  | 
CC(C)(C)OC(=O)N[C@H]1CCN(CCCOc2ccc(-c3nc4ccc(Oc5ccc(C(C)(C)C)cc5)cc4o3)cc2)C1 | 61.6% |  | 8.2 | 
Clc1ccc(Oc2ccc3nc(-c4ccc(OCCN5CCCCC5)cc4)oc3c2)cc1 | 18.5% |  | 21.4 | 
CCOC(=O)N1CCN(CCCOc2ccc(-c3nc4ccc(Oc5ccc(Cl)cc5)cc4o3)cc2)CC1 | 6.6% | Non-toxic |  | 
CC(=O)N1CCC(COc2ccc(-c3nc4ccc(Oc5ccc(Cl)cc5)cc4o3)cc2)CC1 | inactive |  | 32.7 | 
CCN(CC)CCOc1ccc(-c2nc3ccc(Oc4ccc(Cl)cc4)cc3o2)cc1 | 33.5% |  | 85.2 | 
FC(F)(F)c1ccc(Oc2ccc3nc(-c4ccc(OCCCN5CCCCC5)cc4)oc3c2)cc1 | 44.3% |  | 93.4 | 
CCN(CC)CCCOc1ccc(-c2nc3ccc(Oc4cccc(C(F)(F)F)c4)cc3o2)cc1 | 24.1% | Non-toxic |  | 
CN1CCN(CCCOc2ccc(-c3nc4ccc(Oc5ccc(Cl)cc5)cc4o3)cc2)CC1 | 24.3% |  | 69.3 | 
